High-throughput results (PubChem BioAssay)
Only some compounds are listed: those with a hit (about 3% of all), similar ones and a draw of the others.
RAM network inh – blocks the yeast RAM network; AID 868; 1.8% of 190,000 active; S. cerevisiae dse1pr::URA3 reporter, 5-FOA growth OD615, 2 d; analog-sensitive cbk1-as2 kinase mutant strain; inhibition, % at 50 µM;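 active = inhibition above a set limit, 3 SD over mean compound inhibition, cut at about 8.4% in these data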;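 also: 0% = DMSO-only wells with no growth and 100% = 10 µM 1-NA-PP1 full growth; inhibition rescues growth on 5-FOA so higher OD means more RAM inhibition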
Insulin prom up – MIN6 insulin promoter up-regulation; MIN6 insulin promoter-GFP reporter, high-content imaging; stronger effect = higher value; z-score at 5 µM; 0.3% of 190,000 active; AID 1625;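 active = z-score above 3 at 5 µM with at least 500 cells counted in the well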
Yeast growth inh – reduces growth of yeast BB579 in restrictive medium; 0.51% of 140,000 active; inhibition, % at 10 µM; S. cerevisiae BB579 growth, OD615, 48 h;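 active = inhibition above a set limit, 3 SD over the mean compound inhibition, cut at about 44% in these data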
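Test system: DeaD yeast strain BB579 / Buffer or medium: restrictive glucose-based CSMM-D medium / Doses: single 10 µM dose / Schedule: 4 h cell preincubation, 48 h compound exposure, 30 °C humidified / Technique: culture absorbance at 615 nm / Controls: amphotericin B positive control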
Yeast lifespan up – yeast lifespan extension; 0.68% of 130,000 active; AID 775; S. cerevisiae growth with nicotinamide, OD615; deaD strain in restrictive glucose medium; inhibition of the nicotinamide effect, % at 10 µM;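 active = inhibition above a set limit, placed 3 SD over the median of all compounds, cut at about 26% in these data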;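 also: 0% = nicotinamide-treated wells and 100% = cells grown without nicotinamide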
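assay system = DeaD-strain S. cerevisiae | buffer or medium = restrictive glucose medium | reagent = 1.5 mM nicotinamide | compound = 10 µM single point, 0.25% DMSO | incubation = 48 h compound exposure at 30 °C, humidified | signal = OD615 measurement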
INS promoter inh – TRM-6 insulin promoter activity inhibition. 0.9% of 130,000 active. TRM-6 cells, insulin promoter-eGFP reporter, imaging; reporter expression induced with tamoxifen. inhibition, % at 2 µM;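 active = inhibition above the mean plus 3 SD, with well images judged a real hit on visual review, cut at about 60% in these data, passing the limit was not always enough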
* = called active by the depositor; i = inactive; . = no result shown.

SMILES	RAM network inh	Insulin prom up	Yeast growth inh	Yeast lifespan up	INS promoter inh
Cc1csc(/C(=N/OC(=O)c2ccco2)C(N)=O)n1	.	0.58	.	.	.
O=C(NCC1CCCO1)c1ccccn1 (stereo not given)	1	.	-33	-3	75*
c1ccc(N(c2ccccc2)c2nc(-n3ccnc3)nc(-n3ccnc3)n2)cc1	1	0.18	92*	-12	0
Cc1cc(C(F)F)n2nc(C(=O)Nc3ccc(S(=O)(=O)N4CCCCCC4)cc3)nc2n1	6	.	0	.	100*
CCn1c(CNC(=O)Cc2ccc(OC)cc2)nnc1SCC(=O)Nc1ccc(C(=O)O)cc1	8.8*	-0.07	.	.	.
CC(=O)c1ccc(NC(=S)Nc2cccc(Cl)c2C)cc1	2	0.38	.	.	.
CSc1oc(-c2ccco2)nc1S(=O)(=O)c1ccc(Br)cc1	8.4*	0.58	-16	-2	.
C/C(=N/O)c1ccc2c(c1)OCCOCCOc1cc(/C(C)=N/O)ccc1OCCOCCO2	2	-0.01	-44	1	-44
N=C1S/C(=C\c2ccc(-c3cccc(Cl)c3)o2)C(=O)N1c1nccs1	3	2.1	-23	2	.
Cc1ccc(C(=O)N2CCOCC2)cc1Cl	0	0.07	4	-9	-54
FC(F)(F)c1cccc(Sc2nc(-c3ccccc3)nnc2C(F)(F)F)c1	8.6*	-0.13	-38	-16	43
Oc1ccc(Cl)cc1Cc1cc(Cl)ccc1O	-1	.	84*	-7	-9
O=C(c1ccco1)N1CCCN(Cc2nc(Cc3ccccc3)no2)CC1	1	0.33	.	.	.
COc1ccc(/C=N/NC(=O)CSc2ccccc2)cc1OC	1	-0.67	-23	-3	64*
COc1cc(NS(=O)(=O)c2ccc(NC(=S)NC(=O)/C=C/c3ccc(OC)c(OC)c3)cc2)ncn1	6	.	.	.	.
Cc1cc(NC(c2ccc(Cl)cc2)c2ccc3cccnc3c2O)no1 (stereo not given)	-1	.	95*	-33	42
O=C(Oc1ccc2c(-c3ccccc3)cc(=O)oc2c1)C1CCCCC1	9.3*	0.35	-30	-11	.
CN1C(C(=O)NCc2cccc(C(F)(F)F)c2)CC2Cn3c(nc4cc5ccccc5cc43)C21 (stereo not given)	.	-0.62	.	.	.
O=C(O)CCCCCNC(=O)C(=O)C1C(=O)Nc2ccccc21 (stereo not given)	.	0.36	.	.	.
COc1cc2cc(CN(Cc3cccs3)C(=S)Nc3cccc(C)c3)c(=O)[nH]c2cc1OC	8.9*	.	-33	7	-354
Brc1ccc(CSc2ccc3nnc(-c4ccccn4)n3n2)cc1	9.9*	-0.34	.	.	-49
Cc1ccc(/C=N/Nc2ccc3c(C(F)(F)F)cc(C(F)(F)F)nc3n2)cc1	3	-0.15	-21	2	71*
Brc1ccc(CSc2ccc3nnc(-c4cccnc4)n3n2)cc1	10*	-0.12	.	.	.
COc1ccc(NC(=O)CC(NCCc2ccccc2)C(=O)O)c(OC)c1 (stereo not given)	1	0.2	-14	-7	36
Cc1ccc(-n2nnnc2SCc2nnc(-c3ccccc3Br)o2)cc1	10*	-0.17	-91	-10	.
SMILES	RAM network inh	Insulin prom up	Yeast growth inh	Yeast lifespan up	INS promoter inh
CCOC(=O)/C(C#N)=C1\Nc2ccccc2N=C1N(CC(C)C)CC(C)C	8.9*	0.4	-99	12	-36
CCC(C)(C(=O)NC1CCCC1)N(C(=O)CNC(C)=O)c1ccccc1 (stereo not given)	-1	3.5*	-24	2	.
CCOc1ncnc2c1oc1nc(CC(C)C)c3c(c12)CC(C)(C)OC3	10*	-0.72	-49	14	-29
CCOP(=O)(OCC)c1nc(-c2ccc(Cl)cc2Cl)oc1N1CCOCC1	0	-1.5	.	.	-21
Cc1cccc(NC(=S)NCCc2ccc3c(c2)OCCO3)c1C	-1	-0.15	.	.	-43
NC(=O)CSc1nnc2ccc(-c3ccco3)nn12	2	0.12	.	.	68*
CS(=O)(=O)N(CC(=O)Nc1ccc(S(=O)(=O)N2CCOCC2)cc1)c1ccccc1Br	1	.	.	.	45
CC(=O)N1CCN(CC(=O)Nc2ccc([N+](=O)[O-])cc2Br)CC1	1	-0.56	.	.	51
CC1(C)Cc2c(c(-c3ccccc3)[nH]c(=O)c2C#N)CO1	0	3.4*	-19	-11	.
CC1=C(C(=O)Nc2ccc(Br)cc2)C(c2ccco2)NC(=O)N1 (stereo not given)	4	0.77	-8	-6	68*
CCc1ccccc1NC(=O)C1CCN(C(=O)c2ccc([N+](=O)[O-])cc2)CC1	1	-1.3	.	.	.
O=c1cc[nH]c2ccc(OC(F)(F)F)cc12	.	-0.26	.	.	.
O=C(Nc1ccc(N2C(=O)CCC2=O)cc1Cl)c1cccs1	2	0.33	.	.	.
CCn1c(C)cc(/C=C2/NC(=O)N(Cc3ccccc3F)C2=O)c1C	2	0.35	-26	2	24
NS(=O)(=O)c1ccc(NNC(=O)c2ccc(F)cc2F)cc1	.	0.19	.	.	.
Cc1ccc(NC(=O)/C=C/c2ccc([N+](=O)[O-])s2)c(C)c1	5	13*	-44	7	-179
CC(=O)CSc1nnc(C(F)(F)F)n1C	.	-0.3	.	.	.
Cc1csc(SC(C)C(=O)NCC2CCCCC2)n1 (stereo not given)	2	0.39	.	.	28
O=c1[nH]c(/C=C/c2ccccc2OC(F)F)nc2c1cnn2-c1ccccc1	2	3.2*	-32	4	-38
COc1ccc(NC(=O)c2ccco2)cc1NC(=O)c1ccc(Br)o1	3	0.1	-46	-9	73*
O=C(COc1ccc(S(=O)(=O)N2CCCC2)cc1)NCC1CCCO1 (stereo not given)	2	0.02	.	.	.
O=C(NCc1ccccc1)C1=C[C@@H](c2coc3ccccc3c2=O)C[C@@H](OCc2ccc(CO)cc2)O1	8.5*	-1.1	.	.	.
CCC(=NC(C)c1ccccc1)c1c(O)n(C)c(=O)n(C)c1=O (stereo not given)	1	-6.4	-79	-6	81*
CCCn1c(N/N=C(C)\C=C\c2ccccc2)nc2c1c(=O)[nH]c(=O)n2C	1	-1.2	.	.	.
CCN(CC)Cc1ccccc1Sc1ccccc1	2	-0.28	-19	1	22
SMILES	RAM network inh	Insulin prom up	Yeast growth inh	Yeast lifespan up	INS promoter inh
Cc1cc(NC(=O)CCCn2ccc([N+](=O)[O-])n2)n(Cc2ccc(F)cc2)n1	0	.	.	.	.
Cc1nc2nc3c(c(=O)n2[nH]1)CCC3	1	-0.91	-51	-7	19
CC(C)CCn1c(-c2nonc2N)nc2ccccc21	10*	-0.23	-58	.	19
Cc1sc2ncnc(N/N=C/c3ccc(O)cc3)c2c1C	-1	0.26	-21	-2	.
CC(C)NCC1CCc2cc(CO)c([N+](=O)[O-])cc2N1 (stereo not given)	.	0.08	.	.	.
CCOc1ccc2nc(SCc3ccc(CC(=O)O)cc3)c(C#N)cc2c1	9.5*	-0.41	.	.	-24
CCCCNC(=S)NC(=O)c1ccc(Cl)cc1Cl	2	3.1*	-1	-7	.
